Insulin prom up: MIN6 insulin promoter up-regulation | 0.3% of 190,000 active | z-score at 5 µM | AID 1625 | MIN6 insulin promoter-GFP reporter, high-content imaging; active compounds read high;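 active = z-score above 3 at 5 µM with at least 500 cells counted in the well; inconclusive = wells under 500 cells, flagged as cytotoxic or low count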
Dynein cargo inh: blocks dynein driven cargo transport along microtubules. 3617.4 mouse cells, GR-EGFP nuclear translocation imaging; test concentration mostly 20 µM; stimulated with dexamethasone, 1 µM; active compounds read low. z-score, hits read low. 0.47% of 220,000 active;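 active = plate z-score of nuclear minus cytoplasmic receptor signal below a set negative limit, without overly bright fluorescence or cell loss, cut at about -3.5 in these data, passing the limit was not always enough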;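 note: z-score of nuclear minus cytoplasmic ring GR-EGFP intensity difference per well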
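Medium: Induction medium lacking tetracycline, stripped serum | Probe or stimulus: 1.0 µM final dexamethasone stimulus | Schedule: 48 h induction, then 1 h compound, then 30 min agonist, 37 °C | Signal: Automated 10x imaging of fixed Hoechst-stained cells | Evaluation: Per-cell GR-EGFP intensity, nucleus versus surrounding cytoplasmic ring, well-averaged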
INS promoter inh: TRM-6 insulin promoter activity inhibition; inhibition, % at 2 µM; 0.9% of 130,000 active; TRM-6 cells (human fetal islet line), insulin promoter-eGFP reporter, imaging; reporter expression induced with tamoxifen;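 active = inhibition above the mean plus 3 SD, with well images judged a real hit on visual review, cut at about 60% in these data, passing the limit was not always enough; inconclusive = inhibition over the cutoff but images rejected on review; inactive = inhibition not above the cutoff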
Autophagy mod: modulators of autophagy | MEF GFP-LC3 puncta imaging; test concentration mostly 10 µM | calls only at 10 µM (by protocol) | 0.98% of 190,000 active | AID 463193;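 active = percentage of spot-positive cells more than 3 SD above its plate mean, without a fluorescence outlier flag or 80% toxicity; inconclusive = no clear call, values can overlap the other calls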;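 note: spot-positive cell cutoff set from DMSO-treated cells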
Furin inh: human furin inhibition | inhibition, % at 20 µM or 30 µM | 0.061% of 220,000 active | purified furin, fluorogenic substrate cleavage; in the data active = inhibition above about 25%
Target sequence (P09958 108-714 limits assumed): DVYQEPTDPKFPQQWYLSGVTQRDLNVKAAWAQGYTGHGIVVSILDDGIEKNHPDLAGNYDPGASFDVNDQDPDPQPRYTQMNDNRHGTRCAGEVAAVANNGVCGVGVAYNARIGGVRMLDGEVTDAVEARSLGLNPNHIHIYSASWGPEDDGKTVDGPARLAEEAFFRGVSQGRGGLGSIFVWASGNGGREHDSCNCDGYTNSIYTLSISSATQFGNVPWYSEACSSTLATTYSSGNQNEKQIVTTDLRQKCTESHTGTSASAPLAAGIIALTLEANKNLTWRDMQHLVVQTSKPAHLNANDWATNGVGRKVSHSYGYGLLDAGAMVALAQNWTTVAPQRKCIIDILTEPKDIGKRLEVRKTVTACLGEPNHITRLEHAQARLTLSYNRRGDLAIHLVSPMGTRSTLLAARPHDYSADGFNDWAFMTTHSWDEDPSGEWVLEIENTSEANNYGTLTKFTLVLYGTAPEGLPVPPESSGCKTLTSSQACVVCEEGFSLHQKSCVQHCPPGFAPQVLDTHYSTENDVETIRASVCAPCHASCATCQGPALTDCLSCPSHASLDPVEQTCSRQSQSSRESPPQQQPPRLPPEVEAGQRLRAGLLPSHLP
HSV augment: HSV replication enhancement; HSV replication augmentation in cells, fold increase; maximum fold increase; 0.005% of 220,000 active; AID 1956; in the data active = maximum fold increase above about 1.5; inconclusive = no clear call, values can overlap the other calls; tested in PC3 cells
Active calls of the source: *; i = inactive; ? = inconclusive; nt = no result shown; + = active, no number. Only some compounds are listed: those with a hit (about 2% of all), similar ones and a draw of the others.

SMILES	Insulin prom up	Dynein cargo inh	INS promoter inh	Autophagy mod	Furin inh	HSV augment
Cc1ccc(C(=O)CSc2nnc(C)s2)cc1	0.89	-0.254	7.1	i	-16.5	i
Cc1cccc(/C=C2/S/C(=N/N=C3\CC4CCC3(C)C4(C)C)NC2=O)c1 (stereo not given)	0.34	-0.896	nt	i	31.1*	i
CCc1c(C)nc2ncnn2c1NCCc1ccc(Cl)cc1	-2.69	-0.632	nt	i	-22.3	i
O=C(Nc1nc(-c2ccccn2)cs1)c1ccco1	-2.83	-0.792	nt	i	-6.6	i
COc1ccc(-c2nc3ncccn3c2Nc2ccc3c(c2)OCCO3)cc1	0.51	0.709	69.0*	i	-16.4	nt
CCOC(=O)NC(=O)c1cn(Nc2ccccc2C(F)(F)F)c(=O)[nH]c1=O	-0.68	0.0779	nt	nt	-11.4	i
CS(=O)(=O)c1ccccc1-c1nnc(-c2ccc(Cl)cc2)o1	-0.1	-0.479	30.8	i	-40.3	i
O=c1c2c3c(sc2nc2n1CCC2)CCCCC3	-0.3	1.01	nt	+	2.0	i
CN(C)CCCNC(=O)/C(=C\c1ccc(-c2ccc(Br)cc2)o1)NC(=O)c1ccccc1	nt	0.83	0.0	i	5.0	i
COc1ccc(NC(=O)c2ccccc2NC(=O)CSc2ccccc2)cc1	-0.62	0.275	nt	i	-23.6	i
Cc1nc(SCc2ccc(O)c([N+](=O)[O-])c2)c([N+](=O)[O-])[nH]1	-0.02	0.0725	nt	nt	17.4	i
COC(=O)c1sc2cc([N+](=O)[O-])cc(SCC(C)C)c2c1N	?	-0.53	i	+	-28.4	?
COc1ccc(-c2nnc(SCc3ccccc3F)o2)cc1	nt	0.758	86.7*	i	-9.6	i
[O-][n+]1onc2c1CCC(=N/O)/C2=N\Nc1ccccc1	0.5	-0.297	nt	nt	-24.1	i
CN1/C(=C\C=C2/C(=O)Oc3ccccc3C2=O)C(C)(C)c2ccccc21	nt	-2.08	-222.6	+	-15.1	?
COc1ccccc1C(=O)NNC(=O)c1cccc(Cl)c1	1.16	-0.767	nt	+	-21.5	i
CC(C)(C)NC(=O)NC(=O)CN1CCN(c2ncc(C(F)(F)F)cc2Cl)CC1	0.23	-0.646	67.9*	i	-19.1	i
CC1CN(Cc2nc3c(c(=O)n(C)c(=O)n3C)n2CCc2ccccc2)CC(C)O1 (stereo not given)	nt	-0.756	75.7*	i	1.5	i
CC(Sc1nc2ccccc2[nH]1)C(=O)O (stereo not given)	nt	0.571	50.0	i	-6.1	i
O=C1c2ccccc2-c2onc3ccc(Oc4ccccc4)c1c23	1.29	-0.897	-400.0	+	-22.6	nt
O=C(c1ccc(Cl)cc1)c1ccccc1C(=O)N1CCOCC1	0.46	-0.0373	0.0	i	-10.6	i
N#C/C(=C\c1cccs1)c1nc2ccccc2[nH]1	0.05	-0.351	85.2*	i	-6.6	i
CCCCSc1nc(O)cc(=O)n1CC	-0.8	-1.28	58.8	i	-23.9	i
Cc1ccc2nc(NC(=O)COC(=O)c3ccccn3)sc2c1	-0.28	0.128	18.2	i	-14.1	i
Cn1c(N)c(C(=O)CCl)c(=O)n(Cc2ccccc2)c1=O	0.02	-5.95*	18.2	i	-17.5	i
SMILES	Insulin prom up	Dynein cargo inh	INS promoter inh	Autophagy mod	Furin inh	HSV augment
CCOC(=O)N1CCN(C(=O)CCN2C(=O)COc3ccccc32)CC1	-1.15	0.142	78.6*	i	-19.3	i
CCCOc1ccc(C2NC(=O)NC2=O)cc1 (stereo not given)	nt	0.136	9.7	i	26.7*	i
COC(=O)[C@@H](NC(=O)Nc1cccc(OC)c1)C(C)C	3.01*	0.321	57.1	i	-20.5	i
CCn1cc(C(=O)N2CCc3ccccc3C2)c(=O)c2cc(S(=O)(=O)N3CCCCC3)ccc21	0.21	1.31	33.3	+	-8.5	i
CC(=O)NC1(c2ccccc2)CCN(c2cc(C)nc(-c3ccccc3)n2)CC1	-0.45	-0.608	37.5	i	-24.4	i
O=C(c1ccccc1)c1ccccc1C(=O)N1CCOCC1	-0.84	-0.0676	90.0*	i	-9.1	i
CN(C)C=Nc1ccc(Cl)c(Cl)c1	-0.06	0.343	nt	nt	-20.8	i
COc1cc(NC(=O)c2ccccc2)c(OC)cc1Cl	-0.16	0.882	-276.7	i	27.0*	i
NCc1oc(-c2ccccc2)cc1C(=O)O	-0.02	1.22	64.3	i	-11.4	i
N#CC(C(=O)NCc1ccccc1)c1nc2ccccc2nc1N1CCCC1 (stereo not given)	1.66	1.8	14.3	+	-5.9	i
CCOC(=O)N1CCC(N2CCN(S(=O)(=O)c3ccc(C)cc3)CC2)CC1	-0.39	-0.201	66.7*	i	-22.4	i
CNS(=O)(=O)c1cccc(C(=O)NCC(c2cccs2)N(C)C)c1 (stereo not given)	0.18	-0.237	73.3*	i	-21.0	i
CCCCn1nc(-c2ccccc2)c2nc3ccccc3nc21	nt	-1.51	11.4	+	-10.9	?
CCN(CC)C(=O)N1CCc2ccccc21	0.29	0.403	-34.9	i	-9.3	i
COc1ccc(Nc2nc(Cl)c(C=O)s2)cc1	2.95	-0.269	-427.3	i	-11.1	i
Cc1nnc2c3ccccc3c(-c3ccc(O)cc3)nn12	-0.38	-0.385	-27.8	i	-17.5	nt
COc1ccc(C(=O)Nn2c(SCC(=O)c3ccc(Cl)cc3)nc3ccccc3c2=O)cc1	-0.42	-1.19	82.9*	i	-7.0	i
CCN(CC)C(=S)Nc1ccc(C(=O)OC)cc1	-0.4	0.924	nt	i	-23.9	i
COc1ccc(-c2cc(-c3ccc(OC)cc3)nc(-c3ccc4c(c3)NC(=O)CO4)c2)cc1	-0.38	-0.416	-11.4	+	-6.0	i
CC(C)c1cccc(C(C)C)c1NC(=O)COC(=O)C1=COCCO1	-1.31	0.607	nt	i	-18.5	i
O=[N+]([O-])c1ccc2nc(-c3ccncc3)[nH]c2c1	-0.61	-0.293	nt	nt	-14.7	i
Cc1c(C(=O)Nc2ccc(Cl)cc2)c2ccccn2c1C(=O)c1ccc(F)cc1	0.05	-0.163	25.4	+	-18.5	i
CSCC[C@H](NC(=O)C1=NN(c2c(F)c(F)cc(F)c2F)C(=O)CC1)c1nc2ccccc2[nH]1	-0.59	-0.966	nt	nt	-24.3	i
Cc1cccc(NC(=O)c2cc(-c3ccc(C)s3)nc3ccccc23)n1	0.55	-0.262	-23.3	+	-13.4	i
COc1ccc(-c2cc(C(F)(F)F)c(C#N)c(SCC(=O)Nc3nc(C)co3)n2)cc1	-0.14	-0.649	-160.0	+	-36.2	i

Screening results as filed in PubChem BioAssay.
